Reference: ChEMBL document CHEMBL1131075, “New aza-dipeptide analogues as potent and orally absorbed HIV-1 protease inhibitors: candidates for clinical development” (J Med Chem, 1998)

Assays:
[1] = molecular target: Human immunodeficiency virus type 1 protease (Human immunodeficiency virus 1) (UniProt Q72874); assay: concentration of compound required to inhibit 90% of RT production in HIV-1/MN-infected MT-2 cells.; format: functional, cell-based; conditions: MT2
Summary of the method: (§1)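 HIV-1/MN virus stocks taken from culture supernatant of chronically infected H9/HIV-1/MN cells and used to infect MT-2 cells. Antiviral effect read out as percent reduction of reverse transcriptase activity. ED50 and ED90 are the concentrations giving 50% and 90% inhibition of RT production. Values are averages of at least three determinations.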

[2] = molecular target: Human immunodeficiency virus type 1 protease (Human immunodeficiency virus 1) (UniProt Q72874); assay: Concentration required to inhibit 50% of RT production in HIV-1/MN-infected MT-2 cells.; format: functional, cell-based; conditions: MT2; summary of the method: as §1
Mus musculus [3] = assay: Drug concentration in blood sample was analyzed by reversed phase HPLC 30 min (c30) after oral application of 120 mg/kg in a standardized formulation; format: functional
Summary of the method: (§2)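 Female Balb/c mice with free access to food and water, dosed by gavage at 120 mg/kg. Compound dissolved in DMSO at 240 mg/mL, then diluted 1:20 with aqueous 20% hydroxypropyl-β-cyclodextrin, giving a suspension. Four mice per time point; heart blood taken at 30 and 90 min. Plasma deproteinated with acetonitrile and quantified by reversed-phase HPLC-UV against a plasma calibration curve.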

Mus musculus [4] = assay: Drug concentration in blood sample was analyzed by reversed phase HPLC 30 min (c90) after oral application of 120 mg/kg in a standardized formulation; format: functional; conditions: in the assay text read “90 min” for “30 min”; summary of the method: as §2
[5] = system: Human immunodeficiency virus 1; assay: Antiviral activity against HIV-1 protease inhibitor-resistant strain(CGP 61755 resistant)of the HI virus(Mutant: V32I,M46I,L63P,I84A); format: functional
Summary of the method: (§3)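 CEM-SS cells were infected with each HIV-1 strain (MOI 0.001-0.005) for 4 h at 37 °C, then washed and plated at 20 000 cells/well with serial 3-fold compound dilutions in triplicate at 37 °C, 5% CO2. Compound was kept at constant final concentration through cell splitting on day 4 and medium replacement on day 7. Supernatant RT activity was assayed on days 4, 7 and 10. Value is the lowest concentration giving total inhibition of replication until day 10, averaged over at least three determinations.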

[6] = system: Human immunodeficiency virus 1; assay: Antiviral activity against HIV-1 protease inhibitor-resistant strain(CGP 61755 resistant)of the HI virusMutant: K45I,A71Tmix,L76F,I84Vmix); format: functional; summary of the method: as §3
[7] = system: Human immunodeficiency virus 1; assay: Antiviral activity against HIV-1 protease inhibitor-resistant strain(Wild type) of the HI virus; format: functional; summary of the method: as §3
[8] = system: Human immunodeficiency virus 1; assay: Antiviral activity against HIV-1 protease inhibitor-resistant strain(indinavir resistant)of the HI virus(L10R,M46I,L63P,V82T,I84V); format: functional; summary of the method: as §3
[9] = system: Human immunodeficiency virus 1; assay: Antiviral activity against HIV-1 protease inhibitor-resistant strain(saquinavir resistant) of the HI virus.(Mutant: G48V,L90M); format: functional; summary of the method: as §3
[10] = system: Human immunodeficiency virus 1; assay: Antiviral activity against HIV-1 protease inhibitor-resistant strain(CGP 61755 resistant) of the HI virusMutant: K45I,A71Tmix,L76F,I84Vmix); format: functional; summary of the method: as §3
[11] = system: Human immunodeficiency virus 1; assay: Antiviral activity against HIV-1 protease inhibitor-resistant strain(indinavir resistant) of the HI virus(L10R,M46I,L63P,V82T,I84V); format: functional; summary of the method: as §3
[12] = system: Human immunodeficiency virus 1; assay: Antiviral activity against HIV-1 protease inhibitor-resistant strain(CGP 61755 resistant) of the HI virus(Mutant: V32I,M46I,L63P,I84A); format: functional; summary of the method: as §3

| ED90 [1] [nM] | ED50 [2] [nM] | Compound | c30 (Mus musculus [3]) [µM] | c90 (Mus musculus [4]) [µM] | ED [5] [µM] | ED [6] [µM] | ED [7] [µM] | ED [8] [µM] | ED [9] [µM] | ED [10] [µM] | ED [11] [µM] | ED [12] [µM] |
| --- | --- | --- | --- | --- | --- | --- | --- | --- | --- | --- | --- | --- |
| 3 | 1.2 | CCOC(=O)N[C@H](C(=O)NN(Cc1ccc(-c2cncs2)cc1)C[C@H](O)[C@H](Cc1ccccc1)NC(=O)[C@@H](NC(=O)OC)C(C)(C)C)C(C)C | 1.4 | 1.4 | – | – | – | – | – | – | – | – |
| 10 | 2.8 | CCC(C)[C@H](NC(=O)OC)C(=O)N[C@@H](Cc1ccccc1)[C@@H](O)CN(Cc1ccc(-c2ccccn2)cc1)NC(=O)[C@@H](NC(=O)OC)C(C)C (stereo partly specified) | 0.4 | 0.3 | – | – | – | – | – | – | – | – |
| 30 | 5.4 | CCOC(=O)N[C@H](C(=O)NN(Cc1ccc(-c2ccccn2)cc1)C[C@H](O)[C@H](Cc1ccccc1)NC(=O)[C@@H](NC(=O)OC)C(C)C)C(C)C | 0.5 | 0.2 | – | – | – | – | – | – | – | – |
| 3 | 0.8 | COC(=O)N[C@H](C(=O)N[C@@H](Cc1ccccc1)[C@@H](O)CN(Cc1ccc(-c2cncs2)cc1)NC(=O)[C@@H](NC(=O)OC)C(C)(C)C)C(C)(C)C | 12.6 | 9.9 | – | – | – | – | – | – | – | – |
| 30 | 7.4 | COC(=O)N[C@H](C(=O)N[C@@H](Cc1ccccc1)[C@@H](O)CN(Cc1ccc(-c2ccccn2)cc1)NC(=O)[C@@H](NC(=O)OC)C(C)C)C(C)C | 2.7 | 2.2 | – | – | – | – | – | – | – | – |
| 3 | 0.7 | COC(=O)N[C@H](C(=O)NN(Cc1ccc(-c2ccccc2)cc1)C[C@H](O)[C@H](Cc1ccccc1)NC(=O)[C@@H](NC(=O)OC)C(C)(C)C)C(C)C | 0.6 | 1.1 | – | – | – | – | – | – | – | – |
| 10 | 1.6 | CCN(CC)c1ccc(CN(C[C@H](O)[C@H](Cc2ccccc2)NC(=O)[C@@H](NC(=O)OC)C(C)(C)C)NC(=O)[C@@H](NC(=O)OC)C(C)(C)C)cc1 | 11.8 | 7.6 | – | – | – | – | – | – | – | – |
| 10 | 1.4 | COC(=O)N[C@H](C(=O)N[C@@H](Cc1ccccc1)[C@@H](O)CN(Cc1ccc(-c2cncs2)cc1)NC(=O)[C@@H](NC(=O)OC)C(C)(C)C)C(C)C | 8.5 | 4.4 | – | – | – | – | – | – | – | – |
| 10 | 1.9 | COC(=O)N[C@H](C(=O)NN(Cc1ccc(-c2cncs2)cc1)C[C@H](O)[C@H](Cc1ccccc1)NC(=O)[C@@H](NC(=O)OC)C(C)(C)C)C(C)C | 8.5 | 5.7 | – | – | – | – | – | – | – | – |
| 10 | 2 | COC(=O)N[C@H](C(=O)N[C@@H](Cc1ccccc1)[C@@H](O)CN(Cc1ccc(-c2ccccn2)cc1)NC(=O)[C@@H](NC(=O)OC)C(C)(C)C)C(C)C | 13.8 | 12.7 | – | – | – | – | – | – | – | – |

Continued, compound first:

| Compound | ED90 [1] [nM] | ED50 [2] [nM] | c30 (Mus musculus [3]) [µM] | c90 (Mus musculus [4]) [µM] | ED [5] [µM] | ED [6] [µM] | ED [7] [µM] | ED [8] [µM] | ED [9] [µM] | ED [10] [µM] | ED [11] [µM] | ED [12] [µM] |
| --- | --- | --- | --- | --- | --- | --- | --- | --- | --- | --- | --- | --- |
| COC(=O)N[C@H](C(=O)N[C@@H](Cc1ccccc1)[C@@H](O)CN(Cc1ccc(-c2nnn(C(C)(C)C)n2)cc1)NC(=O)[C@@H](NC(=O)OC)C(C)(C)C)C(C)(C)C | 3 | 0.8 | 4.2 | 4.6 | – | – | – | – | – | – | – | – |
| COC(=O)N[C@H](C(=O)N[C@@H](Cc1ccccc1)[C@@H](O)CN(CCC(C)C)NC(=O)[C@@H](NC(=O)OC)C(C)C)C(C)C | 30 | 2.7 | <0.2 | 0.4 | – | – | – | – | – | – | – | – |
| COC(=O)N[C@H](C(=O)N[C@@H](Cc1ccccc1)[C@@H](O)CN(Cc1ccc(-c2ccccc2)cc1)NC(=O)[C@@H](NC(=O)OC)C(C)(C)C)C(C)C | 3 | 1.5 | 6.3 | 5.4 | – | – | – | – | – | – | – | – |
| COC(=O)N[C@H](C(=O)N[C@@H](Cc1ccccc1)[C@@H](O)CN(Cc1ccc(-c2ccccc2)cc1)NC(=O)[C@@H](NC(=O)OC)C(C)(C)C)C(C)(C)C | 3 | 0.7 | 5.5 | 4.9 | 0.9 | 0.3 | 0.01 | 0.1 | 0.01 | – | – | – |
| COC(=O)N[C@H](C(=O)N[C@@H](Cc1ccccc1)[C@@H](O)CN(Cc1ccc(-c2ccccn2)cc1)NC(=O)[C@@H](NC(=O)OC)C(C)(C)C)C(C)(C)C [ATAZANAVIR] | 3 | 1.4 | 21.8 | 31.8 | – | – | 0.01 | – | 0.004 | 0.3 | 0.03 | 0.3 |
| COC(=O)N[C@H](C(=O)N[C@@H](Cc1ccccc1)[C@@H](O)CN(Cc1ccc(-c2ccccc2)cc1)NC(=O)[C@@H](NC(=O)OC)C(C)C)C(C)C | 10 | 1.8 | <0.1 | 0.3 | – | – | – | – | – | – | – | – |
| COC(=O)N[C@H](C(=O)N[C@@H](Cc1ccccc1)[C@@H](O)CN(Cc1ccc(-c2nccs2)cc1)NC(=O)[C@@H](NC(=O)OC)C(C)(C)C)C(C)C | 10 | 2.1 | 17.5 | 14.9 | – | – | – | – | – | – | – | – |
| COC(=O)N[C@H](C(=O)N[C@@H](Cc1ccccc1)[C@@H](O)CN(Cc1ccc(-c2nnn(C)n2)cc1)NC(=O)[C@@H](NC(=O)OC)C(C)(C)C)C(C)(C)C | 10 | 0.8 | 20.3 | 14.7 | – | – | 0.01 | – | 0.01 | 0.9 | 0.1 | – |
| COC(=O)N[C@H](C(=O)N[C@@H](Cc1ccccc1)[C@@H](O)CN(Cc1ccc(-c2nccs2)cc1)NC(=O)[C@@H](NC(=O)OC)C(C)(C)C)C(C)(C)C | 3 | 0.5 | 9.1 | 10.2 | – | – | 0.01 | – | 0.004 | 0.3 | 0.1 | – |
| COC(=O)N[C@H](C(=O)NN(Cc1ccc(-c2ccccn2)cc1)C[C@H](O)[C@H](Cc1ccccc1)NC(=O)[C@@H](NC(=O)OC)C(C)(C)C)C(C)C | 10 | 2.6 | 15.3 | 13.3 | – | – | – | – | – | – | – | – |
| CCOC(=O)N[C@H](C(=O)N[C@@H](Cc1ccccc1)[C@@H](O)CN(CC1CCCCC1)NC(=O)[C@@H](NC(=O)OCC)C(C)C)C(C)C | 1000 | 55 | 6.7 | 7.8 | – | – | – | – | – | – | – | – |
| COC(=O)N[C@H](C(=O)N[C@@H](Cc1ccccc1)[C@@H](O)CN(Cc1ccc(-c2cncs2)cc1)NC(=O)[C@@H](NC(=O)OC)C(C)C)C(C)C | 30 | 5.6 | 1.8 | 0.1 | – | – | – | – | – | – | – | – |
